Experimental data published in ChEMBL document CHEMBL3994609, “Model-Based Discovery of Synthetic Agonists for the Zn2+-Sensing G-Protein-Coupled Receptor 39 (GPR39) Reveals Novel Biological Functions” (J Med Chem, 2017).
≈ marks a conversion by molar mass, not a printed value. Calls of active or inactive are those of the source. The rule behind the calls is not given here.

Assays:
[1] = target: T1, G-protein coupled receptor 39 (Mus musculus, UniProt Q5U431); experiment: Agonist activity at mouse GPR39 expressed in HEK293 cells co-expressing Galphaq assessed as myo-[2-3H]inositol phosphate accumulation measured after 75 mins by scintillation proximity assay; assay type: functional, cell-based
T1 sequence (Q5U431 whole entry): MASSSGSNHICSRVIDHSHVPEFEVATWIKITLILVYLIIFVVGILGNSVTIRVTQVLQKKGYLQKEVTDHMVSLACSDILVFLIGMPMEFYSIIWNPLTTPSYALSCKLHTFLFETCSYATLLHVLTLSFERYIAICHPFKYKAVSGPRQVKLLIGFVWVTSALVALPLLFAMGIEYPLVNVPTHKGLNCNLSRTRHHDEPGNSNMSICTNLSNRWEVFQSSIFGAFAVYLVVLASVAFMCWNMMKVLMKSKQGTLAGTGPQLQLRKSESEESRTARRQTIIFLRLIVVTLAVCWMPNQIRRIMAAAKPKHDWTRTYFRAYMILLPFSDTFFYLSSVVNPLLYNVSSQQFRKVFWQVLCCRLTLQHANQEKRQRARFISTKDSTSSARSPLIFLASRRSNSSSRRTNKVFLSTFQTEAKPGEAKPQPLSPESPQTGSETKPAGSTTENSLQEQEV

[2] = target: T1, G-protein coupled receptor 39; experiment: Agonist activity at mouse GPR39 expressed in HEK293 cells co-expressing Galphaq assessed as myo-[2-3H]inositol phosphate accumulation in presence of 10 uM Zn2+ measured after 75 mins by scintillation proximity assay; assay type: functional, cell-based
[3] = target: Motilin receptor (Homo sapiens) (UniProt O43193); experiment: Agonist activity at human motilin receptor (412 residues) assessed as myo-[2-3H]inositol phosphate accumulation measured after 75 mins by scintillation proximity assay; assay type: functional
Sequence of Motilin receptor (Homo sapiens) (O43193 whole entry): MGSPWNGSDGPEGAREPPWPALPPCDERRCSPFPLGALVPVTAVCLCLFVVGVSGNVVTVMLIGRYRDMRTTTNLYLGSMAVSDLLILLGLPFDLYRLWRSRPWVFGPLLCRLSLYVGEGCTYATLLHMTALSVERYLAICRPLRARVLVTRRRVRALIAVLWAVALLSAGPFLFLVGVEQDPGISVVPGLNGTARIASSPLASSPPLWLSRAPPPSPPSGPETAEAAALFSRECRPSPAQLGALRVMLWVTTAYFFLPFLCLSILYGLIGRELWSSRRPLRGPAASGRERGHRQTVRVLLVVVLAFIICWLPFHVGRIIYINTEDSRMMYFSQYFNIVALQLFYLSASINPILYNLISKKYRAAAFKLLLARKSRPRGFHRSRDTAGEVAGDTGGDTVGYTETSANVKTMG

[4] = target: Neuromedin-U receptor 2 (Homo sapiens) (UniProt Q9GZQ4); experiment: Agonist activity at human NMU2 receptor assessed as myo-[2-3H]inositol phosphate accumulation measured after 75 mins by scintillation proximity assay; assay type: functional
Sequence of Neuromedin-U receptor 2 (Homo sapiens) (Q9GZQ4 whole entry): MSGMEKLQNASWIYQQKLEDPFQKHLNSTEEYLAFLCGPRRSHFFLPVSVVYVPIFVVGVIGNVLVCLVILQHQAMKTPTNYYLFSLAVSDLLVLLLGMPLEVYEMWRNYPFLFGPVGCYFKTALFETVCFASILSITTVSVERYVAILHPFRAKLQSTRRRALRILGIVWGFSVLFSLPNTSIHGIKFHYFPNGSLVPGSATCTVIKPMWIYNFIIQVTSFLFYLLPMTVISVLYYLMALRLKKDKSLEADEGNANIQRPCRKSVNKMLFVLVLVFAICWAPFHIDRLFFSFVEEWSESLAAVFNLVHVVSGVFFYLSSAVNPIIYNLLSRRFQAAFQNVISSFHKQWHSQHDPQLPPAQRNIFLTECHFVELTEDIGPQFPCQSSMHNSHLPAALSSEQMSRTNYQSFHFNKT

Plasma = experiment: Drug uptake in mouse plasma at 30 to 60 mg/kg, po administered via gavage measured after 30 to 240 mins by LC-MS/MS analysis; assay type: ADME, organism-based; conditions: in vivo
In short: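 Mice dosed orally at 30 mg/kg and 60 mg/kg; plasma compound concentration followed from 30 to 240 min.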

[5] = target: C-C chemokine receptor type 5 (Macaca mulatta) (UniProt P61813); experiment: Agonist activity at full length rhesus monkey CCR5 assessed as myo-[2-3H]inositol phosphate accumulation measured after 75 mins by scintillation proximity assay; assay type: functional
[6] = target: Growth hormone secretagogue receptor type 1 (Homo sapiens) (UniProt Q92847); experiment: Agonist activity at human ghrelin receptor ([…]) assessed as myo-[2-3H]inositol phosphate accumulation in presence of 10 uM Zn2+ measured after 75 mins by scintillation proximity assay; assay type: functional
Sequence of Growth hormone secretagogue receptor type 1 (Homo sapiens) (Q92847 whole entry): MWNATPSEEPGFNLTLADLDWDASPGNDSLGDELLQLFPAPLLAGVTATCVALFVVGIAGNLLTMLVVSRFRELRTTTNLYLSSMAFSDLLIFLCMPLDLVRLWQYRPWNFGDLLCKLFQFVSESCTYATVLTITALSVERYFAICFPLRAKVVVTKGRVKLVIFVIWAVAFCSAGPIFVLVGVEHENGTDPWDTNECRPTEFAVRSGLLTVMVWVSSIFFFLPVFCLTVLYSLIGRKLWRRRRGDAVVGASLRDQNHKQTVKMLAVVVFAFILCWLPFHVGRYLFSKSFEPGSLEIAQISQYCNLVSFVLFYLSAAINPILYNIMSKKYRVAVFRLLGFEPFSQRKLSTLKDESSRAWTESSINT

[7] = target: Motilin receptor (Homo sapiens) (UniProt O43193); experiment: Agonist activity at human motilin receptor (412 residues) assessed as myo-[2-3H]inositol phosphate accumulation in presence of 10 uM Zn2+ measured after 75 mins by scintillation proximity assay; assay type: functional
[8] = target: T2, C-C chemokine receptor type 1 (Homo sapiens) (UniProt P32246); experiment: Agonist activity at full length human CCR1 assessed as myo-[2-3H]inositol phosphate accumulation in presence of 10 uM Zn2+ measured after 75 mins by scintillation proximity assay; assay type: functional
T2 sequence (whole entry): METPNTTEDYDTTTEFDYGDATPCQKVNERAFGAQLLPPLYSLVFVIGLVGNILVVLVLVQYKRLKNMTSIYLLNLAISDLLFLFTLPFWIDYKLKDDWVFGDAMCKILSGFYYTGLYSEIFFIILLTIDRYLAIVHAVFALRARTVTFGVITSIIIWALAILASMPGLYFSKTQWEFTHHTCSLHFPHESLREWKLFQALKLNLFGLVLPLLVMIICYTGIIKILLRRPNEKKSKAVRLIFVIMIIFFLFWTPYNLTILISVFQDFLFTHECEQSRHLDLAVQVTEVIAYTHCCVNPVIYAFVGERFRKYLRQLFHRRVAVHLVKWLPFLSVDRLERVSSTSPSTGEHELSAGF

[9] = tested on: Primary gastric mucosal cell; experiment: Induction of CGRP-induced somatostatin release in primary gastric mucosal cells isolated from GPR39 deficient C57BL/6 mouse at 1 uM in presence of 10 uM of Zn2+ measured after 4 hrs by radioimmunoassay; assay type: functional, cell-based
In short: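 Primary gastric mucosal cells from GPR39-KO mice, day after preparation, exposed to ligands (1 μM, 10 μM Zn2+) in triplicate for 4 h; supernatant somatostatin measured by in-house RIA and expressed as percent of medium-alone secretion; 10 nM CGRP used as a comparator stimulus; n=2.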

[10] = Aqueous solubility of the compound in phosphate buffered saline at pH 7.0 at 10 mM by turbidimetric method

- EC50 [1]: 180 nM
- EC50 [2]: 5 nM
- Activity [3]: inactive
- Activity [4]: inactive
- Drug uptake (Plasma): Active
- Activity [5]: inactive
- Activity [6]: inactive
- Activity [7]: inactive
- Activity [8]: inactive
- solubility kinetic at 10000 µM [10]: 65 µM (≈ 25.9 µg/mL)
Structure (SMILES): Cc1nn(-c2ncnc3nc[nH]c23)c2c1C(c1ccc(F)cc1Cl)CC(=O)N2 (stereo unspecified)
- Activity [9]: inactive
